FLuc inh counter = firefly luciferase enzyme inhibitors, primary screen, artefact control for luciferase-based inhibitor screens, biochemical, luminescence, ATPLite. inhibition, % at 10 µM. Luciferin 4-monooxygenase (Photinus pyralis), P08659. 10 min. 200,000 compounds, 1.5% hits;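 active = inhibition above about 50% when tested at 10 µM, limit read from the data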
Target sequence (P08659 whole entry, looked up): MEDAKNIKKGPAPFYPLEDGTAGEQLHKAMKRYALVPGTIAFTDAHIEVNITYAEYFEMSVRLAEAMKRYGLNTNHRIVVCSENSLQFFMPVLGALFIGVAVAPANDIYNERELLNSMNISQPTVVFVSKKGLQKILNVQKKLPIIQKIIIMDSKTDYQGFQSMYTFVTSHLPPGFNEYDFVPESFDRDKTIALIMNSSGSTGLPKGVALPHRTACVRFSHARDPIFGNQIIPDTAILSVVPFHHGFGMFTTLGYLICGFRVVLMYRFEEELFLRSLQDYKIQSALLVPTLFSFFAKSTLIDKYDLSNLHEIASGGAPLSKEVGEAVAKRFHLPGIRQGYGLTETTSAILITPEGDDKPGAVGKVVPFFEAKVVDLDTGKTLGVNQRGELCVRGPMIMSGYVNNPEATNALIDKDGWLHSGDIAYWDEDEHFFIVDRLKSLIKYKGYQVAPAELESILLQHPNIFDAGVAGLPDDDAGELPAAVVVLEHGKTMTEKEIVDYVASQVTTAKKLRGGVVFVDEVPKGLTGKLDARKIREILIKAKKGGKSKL
STAT3 blocker = IL-6 driven STAT3 reporter inhibitors, primary screen, U3A cells, luciferase, luminescence, MLSCN library. IL-6 STAT3-luciferase reporter; host cell line lacks STAT1. inhibition, % at 5.5 µM. 190,000 compounds, 0.89% hits;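 active = inhibition above the mean inhibition across all screened compounds plus 3 SD, cut at about 44% in these data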;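 note: 0% = DMSO only wells and 100% = 100 µM nifuroxazide control wells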
FLuc stim CS = FLuc activators, initial screening, artefact control for FLuc-dependent activation tests, biochemical, ATPlite luminescence; ATPlite luciferase biochemical, 10 min; 0 = ATP-free wells, 1 = DMSO control; activation factor at 10 µM; 200,000 tested, under 10 active;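 active = luciferase activation factor, scaled between plate controls, of at least 2 with compound at 10 µM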
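Material: luciferase plus luciferin reagent, cell-free. Medium: PBS buffer for ATP. Also added: ATP substrate, dispensed from a 10.24 µM working solution in PBS. Doses: test compounds dosed from 2 mM stocks in 100% DMSO. Incubation: 10 min post-reagent at room temperature. Technique: light output (luminescence). Read-out basis: luminescence gain marking luciferase activators.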
C8 TRAIL sens = viability loss with TRAIL in NB7+C8 cells, primary screen, TRAIL sensitizer project, cell-based, ATPlite luminescence | 360,000 compounds, 1% hits | inhibition (viability loss, TRAIL sensitization), % at 10 µM;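 active = compounds causing at least 50% loss of cell viability in the single-dose screen, relative to plate controls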
PPC-1+TRAIL kill = compounds killing PPC-1 cancer cells with TRAIL present, primary screen, TRAIL potentiator project, ATPLite luminescence, uHTS; AID 1443, 2008; cell killing (% activity), % at 4 µM or 5 µM; PPC-1 cells + TRAIL, ATPLite viability luminescence; 220,000 compounds, 0.41% hits;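 active = cell killing above 50% in the first pass at 4 µM, then a duplicate retest at 5 µM averaging 50% or more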;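 note: plate controls were cells with TRAIL plus DMSO for no effect and medium-only wells lacking cells for full effect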
HSP90 refold inh = HSP90 inhibitors, primary screen, cell lysate, luminescence | AID 1789, 2009 | Rabbit reticulocyte lysate, luciferase refolding luminescence, 3 h | inhibition, % at 5.6 µM | 290,000 compounds, 0.91% hits;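 active = inhibition above the screen-wide mean plus 3 SD, computed separately per campaign, cut at about 16% in these data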;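 note: 0% = DMSO wells and 100% = 60 µM geldanamycin wells; inhibitors lower the luminescence because luciferase stays unfolded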
HSP90 confirm = HSP90 inhibitors, confirmation, cell lysate, luminescence; inhibition, % at 5.9 µM; shares compounds with HSP90 refold inh; rabbit reticulocyte lysate, luciferase refolding luminescence, 3 h; 2,300 compounds, 64% hits; AID 1846, 2009; in the data active = inhibition above about 18%;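 note: 0% = vehicle wells and 100% = reference inhibitor wells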
FLuc counter = firefly luciferase inhibitors, HSP90 counter-screen, confirmation, artefact control for HSP90 inhibitor project, biochemical, luminescence, triplicate. 2,300 compounds, 48% hits. shares compounds with HSP90 refold inh. purified native firefly luciferase. inhibition, % at 5.9 µM. AID 1847, 2009;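 active = inhibition above the mean inhibition of all tested sample wells plus 3 SD, cut at about 10% in these data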;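 note: 0% = DMSO with luciferase and 100% = wells lacking luciferase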
* hit, by the source's call; x = not tested or not shown. Compounds with a hit are over-represented: about 2.2% of the library has one in this group of screens.

SMILES	FLuc inh counter	STAT3 blocker	FLuc stim CS	C8 TRAIL sens	PPC-1+TRAIL kill	HSP90 refold inh	HSP90 confirm	FLuc counter
COc1cccc(-c2cc3nc4c(c(NCC(C)(C)CN(C)C)n3n2)CCCC4)c1	1.6	-8.5	1	11.8	x	45.5*	44.1*	2.9
Clc1ccccc1Cc1noc(CN2CCN(Cc3ccccn3)CC2)n1	-2.0	3.4	1	4.1	6.0	1.1	x	x
CCCOc1ccc(C(=O)Nc2nc(C)c(Cc3ccc4c(c3)OCO4)s2)cc1	-2.2	-0.4	1	2.4	-1.5	24.2*	3.3	-11.8
NS(=O)(=O)c1c(Sc2ccccc2C(=O)O)ccc2ccccc12	x	x	x	4.4	x	23.5*	19.8*	-16.7
C[n+]1cccc2c(Br)ccc([O-])c21	x	x	x	-1.4	4.3	18.6*	2.7	-2.4
O=C1NC(=O)/C(=C\c2ccc(OCc3cccc(C(=O)O)c3)c(Cl)c2)N1	11.6	73.3*	0.9	7.0	9.6	30.8*	45.2*	49.6*
COc1cccc(CNC(=O)[C@@H]2CCCN2C(=O)[C@H]2CCCCN2)c1	x	x	x	-2.5	x	x	x	x
COc1ccc(C(=O)Nc2ccc(N3CCN(C)CC3)cc2)cc1	x	x	x	5.8	x	-3.0	x	x
Cc1nc(NC(=O)c2ccc(OCC(C)C)cc2)sc1Cc1ccc2c(c1)OCO2	-5.3	2.4	1.1	4.2	15.3	31.7*	7.3	-6.3
COc1cccc(C(=O)Nc2ccc(N3CCN(S(C)(=O)=O)CC3)cc2)c1	10.7	-2.8	0.9	13.3	32.7	17.5*	-7.7	-18.5
CC(C)N1CC(C(=O)Nc2ccc(S(=O)(=O)N3CCCCC3)cc2)CC1=O (stereo unspecified)	x	x	x	-0.5	x	26.4*	-5.3	-11.2
Cc1ccc2nc(SCC3CCCCO3)[nH]c2c1 (stereo unspecified)	x	x	x	22.0	19.6	29.8*	64.0*	60.9*
Cc1cccc(NCc2cc(Cl)cc(Cl)c2O)n1	-3.8	-0.9	1	-0.6	37.3	17.5*	-2.3	-3.6
O=C(Nc1ccc(S(=O)(=O)NCCc2ccccc2)cc1)c1ccco1	-0.6	18.4	1	-2.8	-3.1	25.9*	-7.2	-8.7
CC(C)(C)c1ccc(-c2conc2N)cc1	61.2*	3.8	0.4	25.4	16.1	69.2*	-5.5	-14.0
COc1ccccc1C(=O)NC(CCSC)C(=O)NCCCn1nc(C)cc1C (stereo unspecified)	x	x	x	4.9	x	x	x	x
COc1cccc(C2Nc3ccccc3NC3=C2C(=O)CC(C)(C)C3)c1 (stereo unspecified)	x	x	x	-17.2	x	22.7*	-1.2	-4.4
N#C/C(=C\c1ccc([N+](=O)[O-])cc1)c1ccccn1	20.1	22.0	0.8	11.1	-21.1	3.2	x	x
COc1ccc([C@H]2CC(=O)C=C(c3cccc(C#N)c3)C2)cc1	x	x	x	6.9	x	x	x	x
COc1cc(NC(=O)c2nccnc2N)cc(C(=O)Nc2cccc(C(F)(F)F)c2)c1	x	x	x	6.2	3.1	x	x	x
O=C(C1CCCN(S(=O)(=O)Cc2ccccc2)C1)N1CCCCC1 (stereo unspecified)	0.9	11.2	1	-5.9	18.5	25.4*	-4.2	-10.0
CCOC(=O)c1nn(-c2ccc(Cl)cc2)cc1O	x	x	x	14.2	13.6	1.2	x	x
Cc1cc(C(=O)Nc2ccc3c(c2)OCO3)cs1	65.1*	-9.1	0.3	35.9	48.0	20.0*	12.3	-14.2
Cc1cccc(/C=C2/Sc3ccc(C(=O)NCCN4CCCC4)cc3NC2=O)c1	x	x	x	22.4	x	-2.7	x	x
Cc1[nH]c2ccccc2c1/C=N/Nc1cccc(C(=O)O)c1	x	x	x	0.7	-19.1	54.2*	54.1*	41.0*
SMILES	FLuc inh counter	STAT3 blocker	FLuc stim CS	C8 TRAIL sens	PPC-1+TRAIL kill	HSP90 refold inh	HSP90 confirm	FLuc counter
CCOc1ccc(NC(=O)c2ccc3c(=O)n(-c4ccc(OC)cc4OC)c(=S)[nH]c3c2)cc1	x	x	x	20.7	x	69.1*	8.2	-3.8
CCc1ccccc1N(CC(=O)N1CCCC1)S(C)(=O)=O	x	x	x	1.7	x	22.2*	-2.9	-2.0
O=C1c2oc3ccc(F)cc3c(=O)c2C(c2ccccc2)N1CC1CCCO1 (stereo unspecified)	-4.3	-4.1	1	-6.2	-7.0	-3.0	x	x
COCCN(Cc1nc(-c2ccc(-c3ccccc3)cc2)oc1C)C(C)C	x	x	x	18.1	x	85.3*	88.9*	20.6*
O=C1[C@@H]2CSCN2C(=O)CN1Cc1c(F)cccc1Cl	x	x	x	6.8	x	-2.1	x	x
Cc1ccc(/C=N/Nc2ccc(Cl)c(C(=O)O)c2)s1	9.2	-31.4	0.9	-9.2	23.9	24.1*	76.7*	37.3*
Oc1ccc(C[C@H]2CN([C@@H](Cc3ccc(O)cc3)CN3CCC[C@@H]3CN3C(=S)NC[C@@H]3Cc3ccccc3)C(=S)N2CC2CCCCCC2)cc1	x	x	x	2.6	x	x	x	x
COc1ccccc1-n1c(SCC(=O)c2ccc(O)cc2O)nc2cc([N+](=O)[O-])ccc21	-6.1	-11.0	1.1	-5.3	22.8	-3.2	x	x
Cc1cc(C(=O)COC(=O)c2ccc(O)cc2)c(C)n1-c1ccccc1F	41.9	13.4	0.6	7.3	8.7	50.3*	58.4*	49.2*
COc1ccc(OCC(=O)C2CC2)c(C#N)c1	x	x	x	-9.2	-5.4	2.4	x	x
COc1ccc(N(C(C)C(=O)Nc2ccc(S(=O)(=O)N3CCCCC3)cc2)S(C)(=O)=O)cc1 (stereo unspecified)	x	x	x	13.6	x	18.1*	-6.5	-13.2
O=C(COc1ccc(Br)cc1Cl)NC1CCCCC1	15.6	-3.8	0.8	29.3	22.5	-2.8	x	x
Cc1ccc(C(=O)Nc2ccc3c(c2)OCCO3)c(C)c1	x	x	x	87.4*	x	65.5*	82.5*	76.5*
CCCCNC(=O)COC(=O)c1c2c(nc3ccccc13)CCC2	x	x	x	1.1	x	33.0*	6.4	-4.8
COc1ccc(-c2csc(NC(=O)c3ccccc3F)n2)cc1	x	x	x	4.8	x	33.5*	-11.4	-31.9
CC(=C\c1ccccc1)/C=C1/SC(=S)N(CCCC(=O)O)C1=O	x	x	x	5.8	x	1.5	x	x
Cc1c(N=Cc2nc3ccccc3n2C)c(=O)n(-c2ccccc2)n1C	83.1*	-10.5	0.2	-12.8	15.2	31.6*	37.4*	26.0*
CC(C)CN(CCCNC(=O)CN1C(=O)COc2ccc(S(=O)(=O)N3CCCC3)cc21)CC(C)C	3.5	14.5	1	5.5	-9.6	22.0*	-4.4	-5.3
O=C1NC(c2cccc(Br)c2)=N/C1=C\c1ccco1	9.9	20.2	0.9	-4.2	9.3	-7.6	x	x

Compound activity as filed in PubChem.
